Measured values: ChEMBL document CHEMBL2440093, “Discovery of 2-aryl-8-hydroxy (or methoxy)-isoquinolin-1(2H)-ones as novel EGFR inhibitor by scaffold hopping” (Bioorg Med Chem, 2013)

Key:
[1] = tested on: A549; assay: Antiproliferative activity against human A549 cells after 72 hrs by MTT assay; assay type: functional, cell-based; settings: A549, 72 h
[2] = tested on: A-431; assay: Antiproliferative activity against human A431 cells after 72 hrs by MTT assay; assay type: functional, cell-based; settings: A-431, 72 h
Procedure, shortened: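 A431 cells seeded in 96-well plates and held 24 h at 37 °C before exposure, with cell numbers set so controls stay in exponential growth. Compounds at final 100.0, 10.0, 1.0 and 0.1 μM for 72 h. MTT (5 mg/ml in PBS) added for 4 h, formazan pelleted and dissolved in DMSO, OD 570 nm. Three experiments in triplicate; IC50 from inhibition ratios.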

[3] = target: Epidermal growth factor receptor (Homo sapiens, UniProt P00533); assay: Inhibition of EGFR in shed membrane vesicles of human A431 cells using poly-Glu-Tyr as substrate after 30 mins by ELISA; assay type: cell membranes, A-431
Epidermal growth factor receptor, sequence (P00533 whole entry): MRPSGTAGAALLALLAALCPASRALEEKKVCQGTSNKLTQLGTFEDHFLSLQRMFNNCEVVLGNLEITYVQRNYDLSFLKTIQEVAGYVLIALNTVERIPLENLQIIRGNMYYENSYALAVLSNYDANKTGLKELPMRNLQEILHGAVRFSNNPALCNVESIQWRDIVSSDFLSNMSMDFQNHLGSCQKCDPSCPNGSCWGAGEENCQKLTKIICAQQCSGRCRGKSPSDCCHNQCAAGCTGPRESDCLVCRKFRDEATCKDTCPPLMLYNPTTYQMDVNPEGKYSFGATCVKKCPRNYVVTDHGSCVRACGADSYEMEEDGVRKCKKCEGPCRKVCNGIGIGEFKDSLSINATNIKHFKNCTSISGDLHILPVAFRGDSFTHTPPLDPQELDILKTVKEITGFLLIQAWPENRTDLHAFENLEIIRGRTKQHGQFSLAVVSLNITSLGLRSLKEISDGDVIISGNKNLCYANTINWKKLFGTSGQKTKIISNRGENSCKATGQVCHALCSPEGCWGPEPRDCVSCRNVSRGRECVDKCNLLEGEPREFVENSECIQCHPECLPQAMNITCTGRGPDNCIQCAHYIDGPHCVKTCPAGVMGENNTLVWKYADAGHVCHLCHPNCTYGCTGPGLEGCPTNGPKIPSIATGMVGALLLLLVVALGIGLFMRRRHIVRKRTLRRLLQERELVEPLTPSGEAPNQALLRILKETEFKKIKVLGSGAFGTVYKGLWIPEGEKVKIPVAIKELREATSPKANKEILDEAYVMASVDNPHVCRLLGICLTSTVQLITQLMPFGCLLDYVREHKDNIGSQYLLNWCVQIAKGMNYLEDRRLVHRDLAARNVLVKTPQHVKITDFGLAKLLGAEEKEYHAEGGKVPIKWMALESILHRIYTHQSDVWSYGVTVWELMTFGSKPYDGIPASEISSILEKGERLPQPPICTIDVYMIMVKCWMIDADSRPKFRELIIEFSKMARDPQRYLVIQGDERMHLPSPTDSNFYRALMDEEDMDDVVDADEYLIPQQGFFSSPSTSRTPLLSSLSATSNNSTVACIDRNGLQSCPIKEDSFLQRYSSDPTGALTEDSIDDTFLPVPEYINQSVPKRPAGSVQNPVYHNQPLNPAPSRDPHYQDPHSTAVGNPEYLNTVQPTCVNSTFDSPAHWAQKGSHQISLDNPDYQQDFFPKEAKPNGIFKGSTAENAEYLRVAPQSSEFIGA

Compound	IC50 [1] [µM]	IC50 [2] [µM]	IC50 [3] [µM]
COc1cc(OC)c2c(=O)n(-c3ccccc3)ccc2c1	44.5	5.35	
C#Cc1cccc(-n2ccc3cc(OC)cc(OC)c3c2=O)c1	25.2	7.13	3.51
COc1cc(OC)c2c(=O)n(-c3ccc(F)c(Cl)c3)ccc2c1	17.8	3.95	5.49
COc1cc(OC)c2c(=O)n(-c3cccc(C(F)(F)F)c3)ccc2c1	23.3	14.8	
COc1cc(OC)c2c(=O)n(-c3cccc(C(=O)N4CCCCC4)c3)ccc2c1	18.6	15.3	2.12
COc1cc(OC)c2c(=O)n(-c3cccc(C(N)=O)c3)ccc2c1	31.3	28.2	
C#Cc1cccc(-n2ccc3cc(OC)cc(O)c3c2=O)c1	15.9	4.44	3.06
COc1cc(O)c2c(=O)n(Cc3ccccc3)ccc2c1		8.29	
COc1cc(O)c2c(c1)CCN(c1cccc(C(=O)N3CCCCC3)c1)C2=O	13.2	5.32	1.18
C=CC(=O)Nc1c(OC)cc(OC)c2c(=O)n(-c3cccc(C(=O)N4CCCCC4)c3)ccc12	14.7		

More lines, now with the values ahead:

IC50 [1] [µM]	IC50 [2] [µM]	IC50 [3] [µM]	Compound
15.2	4.17		COc1cc(OC)c2c(=O)n(-c3cccc(F)c3)ccc2c1
	3.79		COc1cc(OC)c2c(=O)n(-c3ccc(F)c(F)c3)ccc2c1
	3.88		COc1cc(OC)c2c(=O)n(Cc3ccccc3)ccc2c1
27.9			COc1cc(O)c2c(=O)n(-c3ccccc3)ccc2c1
14.2	2.25	1.38	COc1cc(O)c2c(=O)n(-c3cccc(C(=O)N4CCCCC4)c3)ccc2c1
24.8	15.2		COc1cc(O)c2c(=O)n(-c3cccc(C(N)=O)c3)ccc2c1
23.4	10.8	1.23	COc1cc2c(c(OC)c1)C(=O)N(c1cccc(C(=O)N3CCCCC3)c1)CC2
14.7	5.3		C=CC(=O)Nc1c(OC)cc(O)c2c(=O)n(-c3cccc(C(=O)N4CCCCC4)c3)ccc12
> 100	19.5		COc1cc(O)c2c(=O)n(-c3cccc(C(=O)N4CCCCC4)c3)ccc2c1NC(=O)Nc1ccc(C(=O)N2CCN(C)CC2)cc1
13.1	11.4		COc1cc(O)c2c(=O)n(-c3cccc(C(=O)N4CCCCC4)c3)ccc2c1NC(=O)CCN1CCOCC1
